MrgX1 PAM: allosterically activates human MrgX1 receptor signaling | Q96LB2 | MrgX1-HEK293, Fluo-4 calcium flux, FDSS; active compounds read high | B-score at 10 µM | hit rate 0.63% among 310,000;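 active = plate-corrected calcium response at least 3 library SD above typical, normal starting fluorescence, not activating the receptor alone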;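 note: compound read alongside a low EC10 to EC30 dose of BAM8-22 agonist; peak minus trough fluorescence over baseline measured at the second addition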
Target sequence (Q96LB2 whole entry, looked up): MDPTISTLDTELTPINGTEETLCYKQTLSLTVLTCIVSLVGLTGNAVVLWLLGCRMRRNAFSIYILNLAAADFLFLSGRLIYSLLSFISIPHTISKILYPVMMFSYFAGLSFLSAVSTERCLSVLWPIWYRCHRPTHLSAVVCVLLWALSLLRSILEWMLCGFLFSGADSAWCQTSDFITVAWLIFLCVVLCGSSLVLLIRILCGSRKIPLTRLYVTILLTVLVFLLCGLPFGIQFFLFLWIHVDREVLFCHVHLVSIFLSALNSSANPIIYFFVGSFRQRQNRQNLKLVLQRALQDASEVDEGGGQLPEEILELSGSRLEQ
MrgX1 ag: activates human MrgX1 receptor signaling; B-score at 10 µM; MrgX1-HEK293 cells, Fluo-4 calcium fluorescence, agonist mode; active compounds read high; hit rate 0.44% among 310,000;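 active = calcium response B-score plate-corrected fluorescence ratio at least 3 library SD, with starting fluorescence B-score inside 5 SD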
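System – MrgX1-expressing HEK293 cells · Incubation – cells plated overnight, dye loaded 0.5 h 37 °C, 0.5 h room temperature · Technique – kinetic Fluo-4 NW fluorescence of intracellular calcium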
RGS4 block: human RGS4 inhibition; P49798; HEK293 M3R/RGS4 inducible, Fluo-4 calcium flux; active compounds read high; triggered by carbachol at its EC20; B-score at 10 µM; hit rate 0.45% among 310,000; AID 463165;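 active = B-score, a plate-corrected calcium signal, over three deviations above library mean, with baseline fluorescence within five deviations of library mean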;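 note: RGS4 expression induced by doxycycline in cells with stable M3 receptor; B-score is computed from the integrated fluorescence ratio over baseline after carbachol; higher B-score means a larger calcium signal and so more RGS4 inhibition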
Target sequence (P49798 whole entry, looked up): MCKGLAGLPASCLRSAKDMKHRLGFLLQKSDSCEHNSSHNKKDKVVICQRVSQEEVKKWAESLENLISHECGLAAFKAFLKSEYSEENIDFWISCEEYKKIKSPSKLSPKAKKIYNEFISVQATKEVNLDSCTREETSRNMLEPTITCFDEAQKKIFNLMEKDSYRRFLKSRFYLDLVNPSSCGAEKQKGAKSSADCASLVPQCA
MrgX1 antagonist: human MrgX1 receptor antagonism, primary screen; Q96LB2; hit rate 1.3% among 310,000; B-score at 10 µM; MRGX1-HEK293 calcium flux, Fluo-4, BAM8-22 antagonism; active compounds read low;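 active = calcium-response B-score plate-corrected more than 3 library SD below zero, starting fluorescence within 5 deviations, no agonist response on first addition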;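 note: peak minus trough fluorescence over baseline after final BAM8-22 challenge near maximal dose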
RGS4 pot: RGS4 potentiation or activation; HEK293 M3R/inducible RGS4, carbachol calcium flux Fluo4; active compounds read low; B-score at 10 µM; hit rate 0.92% among 310,000; AID 463111;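 active = B-score of the integrated calcium signal more than 4 SD below the library mean, with starting fluorescence not abnormally high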;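 note: negative B-score means reduced calcium response which marks RGS4 activation or potentiation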
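Material: Inducible-RGS4 HEK293 cells carrying M3 receptor; also added: carbachol at ECmax as muscarinic agonist stimulus; incubation: compound preincubation 20 min at room temperature before agonist; signal: Fluo4-AM (2 µM) calcium-flux fluorescence, kinetic read; measure: integrated calcium ratio converted to B score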
MrgX1 ant reconf: human MrgX1 receptor antagonism, re-confirmation screen; remaining BAM8-22 calcium response % of control (active compounds read low), % at 10 µM; hit rate 19% among 2,300; MrgX1-HEK293, BAM8-22 calcium flux, Fluo-4; active compounds read low; shares compounds with MrgX1 antagonist;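 active = remaining agonist calcium response no higher than 100% minus 3 SD of agonist-only control wells, with starting fluorescence near control levels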;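 note: agonist BAM8-22 given at a near maximal EC90 to ECmax level; peak minus minimum fluorescence divided by baseline after agonist addition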
HEK293 Ca flux: counter-screen for MrgX1 antagonists: effect in parental HEK293 cells; shares compounds with MrgX1 antagonist; Fluo-4 calcium fluorescence, FDSS; AID 624111; fluorescence ratio F(max-min)/F0 at 10 µM; hit rate 2% among 4,000;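 active = duplicate-averaged calcium fluorescence ratio at least three times the standard deviation of buffer wells, a nonspecific response in parental cells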
HEK293 Ca counter: counter-screen for MrgX1 allosteric activators: effect in parental HEK293 cells | shares compounds with MrgX1 antagonist | parental HEK293 calcium flux, Fluo-4 fluorescence ratio; active compounds read high | fluorescence ratio F(max-min)/F0 at 10 µM | hit rate 0.4% among 4,000;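 active = calcium fluorescence ratio, averaged over duplicates, at least 3 SD of the buffer-well ratio, meaning a nonspecific response in receptor-free cells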;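 note: untransfected parental HEK293 lacking MrgX1 used as counterscreen for MrgX1 allosteric activators; fluorescence change taken during the second addition on a kinetic imager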
HEK293 Ca cntr2: activity in parental HEK293 cells lacking MrgX1 receptor | shares compounds with MrgX1 antagonist | fluorescence ratio F(max-min)/F0 at 10 µM | hit rate 8.7% among 4,000 | Fluo-4 calcium fluorescence (FDSS); active compounds read high;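 active = calcium fluorescence ratio at least three times the spread of buffer wells, meaning a non-specific response in parental cells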
Numbers stand for hits; – = inactive; · = no result shown. Most compounds without a hit are left out; they make up all but 3.5% or so of the library.

SMILES | MrgX1 PAM | MrgX1 ag | RGS4 block | MrgX1 antagonist | RGS4 pot | MrgX1 ant reconf | HEK293 Ca flux | HEK293 Ca counter | HEK293 Ca cntr2
S=C(Nc1cccc2ccccc12)NC1CCCCC1 | – | – | – | -5.4 | – | – | – | – | –
Cc1cc(C)c(C(=O)N2CCCC(N3CCN(c4cccc(C(F)(F)F)c4)CC3)C2)o1 (stereo not drawn) | – | – | – | – | – | · | · | · | ·
CNC(=O)COC(=O)c1ccc(NC(=O)CC#N)cc1 | – | – | – | – | – | · | · | · | ·
O=C(CC1(O)C(=O)Nc2ccccc21)c1ccc(-n2cnnn2)cc1 (stereo not drawn) | – | – | – | – | – | · | · | · | ·
COc1ccccc1-n1cnnc1SCc1csc(-c2ccccc2)n1 | – | – | · | – | · | · | · | · | ·
COC(=O)c1cccc(NC(=O)c2ccc3c(c2)C(=O)N(C(C)(C)C)C3=O)c1 | – | – | – | -4.7 | – | – | – | – | –
COC(=O)CCC(=O)NNC(=O)c1ccc([N+](=O)[O-])cc1 | – | – | – | – | – | · | · | · | ·
CCN1CCN(c2ncnc3c2nnn3Cc2ccccc2)CC1 | – | – | – | -4.6 | – | – | – | – | –
CN(C)c1ccc(C(=O)Nc2cc(C(F)(F)F)ccc2-n2cncn2)cc1 | – | – | – | -11 | – | – | – | – | –
COCCNS(=O)(=O)c1ccc2c(c1)n(C)c(=O)n2C | – | – | – | – | – | · | · | · | ·
Cc1ccc(N2C(=O)N(CC(=O)Nc3ccc(C)cc3Cl)C(=O)C2C)cc1 (stereo not drawn) | – | – | – | -10 | – | 77% | – | – | –
Cc1cccc(NC(=O)CCN2CCN(C/C=C/c3ccccc3)CC2)c1 | – | – | – | -6.1 | – | – | – | – | –
O=C(CN1C(=O)NC2(CCCCC2)C1=O)Oc1ccc2c(C(F)(F)F)cc(=O)oc2c1 | – | – | – | – | – | · | · | · | ·
Cc1ccc(-n2nnnc2-c2cccc(C)c2)cc1 | – | – | – | – | – | · | · | · | ·
Cc1nnc(C)n1/N=C/c1ccc(-c2ccccc2Cl)o1 | – | – | – | – | – | · | · | · | ·
CCCCNc1nc(N(C)c2ccccc2)nc(-n2ccnc2)n1 | – | – | – | – | – | · | · | · | ·
CC(C)OC(=O)CSc1nc2c(c(C3CC=CCC3)c1C#N)CCC2 (stereo not drawn) | – | – | – | -6.2 | – | – | – | – | –
N#Cc1c(OCC(=O)c2ccccc2)nc2c(c1-c1ccco1)CCc1ccccc1-2 | – | – | – | – | – | · | · | · | ·
CC(=O)Nc1c(C(=O)O)[nH]c2ccccc12 | – | – | – | – | – | · | · | · | ·
O=C(Cc1cccs1)Nc1ccc(-c2nnc(-c3ccccc3)o2)cc1 | – | – | – | – | – | · | · | · | ·
O=C(Nc1cc(S(=O)(=O)N2CCOCC2)ccc1N1CCOCC1)c1cnccn1 | – | – | – | -4.8 | – | – | – | – | –
CCN1CC=C2C(C#N)=C(N)C(C#N)(C#N)[C@H](c3cccc(OC)c3OC)[C@H]2C1 | – | – | – | – | – | · | · | · | ·
Nc1ccc(Oc2ccc(F)cc2)nc1 | – | – | – | – | – | · | · | · | ·
c1ccc(CCCN2CCOCC2)cc1 | – | – | – | – | – | · | · | · | ·
CN(CCCNC(=O)c1cc2c(=O)[nH]c3ccccc3c2n1C)Cc1ccccc1 | – | – | – | -5.7 | – | – | – | – | –
Cc1ccc(-n2c(C)cc(C(=O)CSc3nnnn3C)c2C)cc1 | – | – | – | – | – | · | · | · | ·
Cc1ccc(S(=O)(=O)N(CC(=O)Nc2ccccc2C(=O)O)c2cccc(Cl)c2C)cc1 | – | – | – | -7.1 | – | – | – | – | –
